Several values for one entry are separate records, joined by “and”; a condition that tells them apart may be missing. Equal values may be shown once. In all, about 360,000 compounds went through this assay and about 5,400 (1.5%) were called active.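 How the source made its calls: active means inhibition above a per-plate cutoff, the mean inhibition of test compounds on that plate plus 3 SD (cut at about 49% in these data); inactive means the rest.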 Many of the other results were omitted from the sample, so actives are more common in it than they were.
target: Trace amine-associated receptor 1 (Homo sapiens) (UniProt Q96RJ0); experiment: human TAAR1 antagonists, primary screen, Fluo-8 calcium fluorescence, CHO RD-HGA16 cells (AID 624466); conditions: CHO RD-HGA16 TAAR1, Fluo-8 calcium fluorescence, antagonist; at 3 µM; stronger effect = higher value;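 further: 0% = DMSO plus EC80 beta-PEA response and 100% = DMSO alone without agonist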
Sequence (Q96RJ0 whole entry, looked up): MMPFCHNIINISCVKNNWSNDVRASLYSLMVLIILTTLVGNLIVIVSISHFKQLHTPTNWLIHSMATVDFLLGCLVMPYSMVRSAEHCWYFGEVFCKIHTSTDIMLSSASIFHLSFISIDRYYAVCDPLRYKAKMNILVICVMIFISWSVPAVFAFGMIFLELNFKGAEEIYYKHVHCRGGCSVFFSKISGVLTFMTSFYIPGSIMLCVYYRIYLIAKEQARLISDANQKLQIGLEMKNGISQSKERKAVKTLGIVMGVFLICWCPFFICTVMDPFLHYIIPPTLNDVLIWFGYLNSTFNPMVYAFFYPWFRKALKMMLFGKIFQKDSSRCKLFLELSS
Summary of the method: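 System: CHO RD-HGA16 cells bearing hTAAR1. Reagent: EC80 β-phenethylamine stimulus. Schedule: seeding 17-24 h prior, 75-min 37 °C, 30-min RT dye loading. Signal: Fluo-8 intracellular calcium dye fluorescence, real-time kinetic reads. Read-out: % inhibition from peak post-agonist over basal fluorescence ratio. Benchmarks: vehicle wells and EC80 agonist wells. Replicates: n of 1.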

Compound | inhibition
COc1ccccc1-n1c(O)c(C=NC2CC2)c(=O)[nH]c1=O | 5.89% (inactive)
COc1cc(OC)cc(C(=O)NCCN2CCC3(CC2)C(=O)NCN3c2ccccc2)c1 | -2.28% (inactive)
COc1cc(C(c2c(O)c3ccccc3oc2=O)c2c(C)n(C)n(-c3ccccc3)c2=O)ccc1O (centres undefined) | 3.68% (inactive)
COC(=O)N1C(c2ccccc2)C1c1ccccc1 (centres undefined) | 2.76% (inactive)
COC(=O)C1=C(c2ccc(F)cc2OCc2ccccc2)C[C@@H]2CC[C@H]1N2C(=O)NCc1ccc(C(C)(C)C)cc1 | 12.1% (inactive)
CCCCCn1c(=O)c(C(=O)NCc2ccccn2)c(O)c2ccccc21 | 9.96% (inactive)
CCN(CC)C(=O)Oc1ccc(NC(=O)N2CCOCC2)cc1 | -5.87% (inactive)
O=c1[nH]c(=O)n(CCc2ccc(F)cc2)c(O)c1/C=N/N1CCCCC1 | -33.7% (inactive)
CSc1nc2ccc(C)cc2c(=O)n1-c1cccnc1 | -37.6% (inactive)
CS(=O)(=O)N1CCC2CCNC2C1 (centres undefined) | -17.4% (inactive)
Brc1ccc2c(c1)CNCc1cnnn1-2 | -22.5% (inactive)
c1ccc(CCN2CCC3(CC2)OCCO3)cc1 | -16.1% (inactive)
CC(=O)Nc1ccc(C(=O)C(Cc2ccccc2)N(C)C)cc1 (centres undefined) | -13.4% (inactive)
CCC(=NCCc1ccccc1)c1c(O)n(C2CCCCC2)c(=O)[nH]c1=O | 60.3% (active)
Cc1cccc(NC(=O)OC2CN3CCC2CC3)c1 (centres undefined) | -7.58% (inactive)
CN1CCC(OC(=O)c2cccc(F)c2)CC1 | -5.85% (inactive)
COC(=O)C1=C(c2ccc(F)cc2OCc2ccccc2)C[C@@H]2CC[C@H]1N2C(=O)NCc1ccc(Cl)cc1 | 52.3% (active)
O=S(=O)(c1ccccc1)N1CCC2CCNC2C1 (centres undefined) | -13.7% (inactive)
COC(=O)C1=C(c2ccc(F)cc2OCc2ccccc2)C[C@@H]2CC[C@H]1N2C(=O)NCc1ccc(OC)c(OC)c1 | 60.1% (active)
Clc1ccc([C@@H]2CC3CCC2N3)cn1 (some centres undefined) | -10.7% (inactive)
CC(Cc1ccccc1)NC=O (centres undefined) | 74.1% (active)
CC(=O)c1c(O)n(C2CCCCCC2)c(=O)[nH]c1=O | -7.9% (inactive)
O=C1NCN(c2ccccc2)C12CCN(C(c1cccs1)c1nnnn1C1CCCCC1)CC2 (centres undefined) | 8.02% (inactive)
Oc1ccc2c3c1OC1[C@H](O)CC[C@@]4(O)[C@@H](C2)N(CC2CC2)CC[C@]314 (some centres undefined) | -34.9% (inactive) and -15.5% (inactive)
COC(=O)C1=C(c2cccc(OCc3ccccc3)c2)C[C@@H]2CC[C@H]1N2C(=O)NCc1ccc(Br)cc1 | -0.83% (inactive)
COc1ccc2c(c1)[C@@]13CCCCC1[C@@H](C2)NCC3 (some centres undefined) | 2.15% (inactive)
CC12CCC3C(CCC4CC(=O)CCC43C)C1CC(=NO)C2=O (centres undefined) | -3.38% (inactive)
CC(C)c1ccc(O)c(CN2CCN(c3ccccc3)CC2)c1 | -1.33% (inactive)
COC(=O)C1=C(c2ccc(F)cc2OCc2ccccc2)C[C@@H]2CC[C@H]1N2C(=O)NCc1ccc2[nH]ccc2c1 | 29.6% (inactive)

— PubChem BioAssay AID624466 (The Scripps Research Institute Molecular Screening Center, 2012)
